Measurements as given in BindingDB's records for doi:10.1021/jm000929u (Universidad Complutense, 2001).

The molecules below were run against T1, 5-hydroxytryptamine receptor 1A (Rattus norvegicus, UniProt P19327) (assay: In vitro binding affinity towards 5-hydroxytryptamine 1A receptor was determined using radioligand [3H]-8-OH-DPAT).
T1 sequence (P19327 whole entry): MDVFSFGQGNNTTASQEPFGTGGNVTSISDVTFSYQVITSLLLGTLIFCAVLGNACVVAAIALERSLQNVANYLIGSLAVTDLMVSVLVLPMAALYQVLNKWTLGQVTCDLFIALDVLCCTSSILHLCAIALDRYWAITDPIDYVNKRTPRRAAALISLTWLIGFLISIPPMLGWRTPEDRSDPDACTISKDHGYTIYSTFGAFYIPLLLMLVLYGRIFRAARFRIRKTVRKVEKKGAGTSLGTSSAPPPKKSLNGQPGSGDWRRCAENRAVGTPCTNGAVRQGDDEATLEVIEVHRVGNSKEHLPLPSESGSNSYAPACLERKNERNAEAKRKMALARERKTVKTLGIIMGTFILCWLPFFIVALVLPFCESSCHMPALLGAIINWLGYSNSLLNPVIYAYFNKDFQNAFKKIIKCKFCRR
How it was run: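 Rat (male Sprague-Dawley) cerebral cortex membranes, about 1 mg protein, incubated 15 min at 37 °C with 0.6 nM [3H]8-OH-DPAT plus competitor in 50 mM Tris-HCl with 10 nM clonidine and 30 nM prazosin, pH 7.4. Nonspecific binding with 10 µM 5-HT. Triplicates; GF/B filtration, scintillation counting; IC50 curve fit, Ki by Cheng-Prusoff; 2-4 experiments.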

Ki	Structure (SMILES)
33 nM	N#Cc1ccccc1N1CCN(CCCn2c(O)c3n(c2=O)CCCC3)CC1
> 1000 nM	Nc1cccc(N2CCN(CCCn3c(O)c4n(c3=O)CCC4)CC2)c1

Second part, the molecule before the results:

Structure (SMILES)	Ki
O=c1n(CCCN2CCN(c3cccc(Br)c3)CC2)c(O)c2n1CCC2	33 nM
CCCNC(=O)c1ccccc1N1CCN(CCCn2c(O)c3n(c2=O)CCC3)CC1	> 1000 nM
CC(C)C(=O)Nc1cccc(N2CCN(CCCn3c(O)c4n(c3=O)CCCC4)CC2)c1	> 1000 nM
